Calls of active or inactive are those of the source. The rule behind the calls is not given here.
Assays:
[1] = target: T1, Progesterone receptor (Homo sapiens) (UniProt P06401); assay: Agonist activity at PR-b (unknown origin) expressed in Ishikawa cells assessed as increase in progesterone-induced PRE activity at 1 uM after 24 hrs by luciferase reporter gene based luminescence assay; assay type: cell-based
T1 sequence (whole entry): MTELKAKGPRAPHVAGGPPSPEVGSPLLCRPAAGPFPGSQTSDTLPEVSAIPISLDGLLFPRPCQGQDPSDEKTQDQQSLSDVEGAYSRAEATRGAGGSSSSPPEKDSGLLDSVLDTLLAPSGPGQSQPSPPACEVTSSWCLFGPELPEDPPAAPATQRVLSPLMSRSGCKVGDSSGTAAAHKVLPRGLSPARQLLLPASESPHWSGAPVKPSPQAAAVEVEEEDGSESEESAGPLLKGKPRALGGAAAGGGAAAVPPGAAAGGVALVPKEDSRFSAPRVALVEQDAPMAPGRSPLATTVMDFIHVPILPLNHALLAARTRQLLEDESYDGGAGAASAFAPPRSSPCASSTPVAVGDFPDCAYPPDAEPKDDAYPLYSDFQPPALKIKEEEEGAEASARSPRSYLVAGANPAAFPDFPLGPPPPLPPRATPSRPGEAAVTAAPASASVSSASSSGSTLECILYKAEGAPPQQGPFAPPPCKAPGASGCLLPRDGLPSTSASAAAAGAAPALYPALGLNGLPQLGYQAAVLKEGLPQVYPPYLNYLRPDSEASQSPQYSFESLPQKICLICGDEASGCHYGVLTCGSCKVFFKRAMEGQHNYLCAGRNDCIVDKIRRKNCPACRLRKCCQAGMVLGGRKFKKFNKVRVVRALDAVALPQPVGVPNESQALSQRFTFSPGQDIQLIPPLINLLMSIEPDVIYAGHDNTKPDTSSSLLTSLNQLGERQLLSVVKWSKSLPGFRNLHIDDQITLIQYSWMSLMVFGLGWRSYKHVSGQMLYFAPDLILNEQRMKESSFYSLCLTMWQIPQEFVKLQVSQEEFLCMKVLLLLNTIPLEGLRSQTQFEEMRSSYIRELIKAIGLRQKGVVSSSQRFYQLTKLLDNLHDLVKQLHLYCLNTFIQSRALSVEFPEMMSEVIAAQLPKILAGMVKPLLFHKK
Summary of the method: (§1)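 PRE/Luc transactivation in Ishikawa cells stably expressing PR-B under CMV, seeded 40,000/well in steroid-free phenol red-free medium with charcoal-stripped FBS. Next day co-transfected with PRE/Luc and CMV-β-galactosidase. Compounds were given together with 100 nM progesterone for 24 h. Luciferase, averaged over the first six RLU reads, normalized to β-gal and then to control; n≥3.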

[2] = target: T1, Progesterone receptor (Homo sapiens); assay: Antagonist activity at PR-b (unknown origin) expressed in Ishikawa cells assessed as inhibition of progesterone-induced PRE activity at 50 uM after 24 hrs by luciferase reporter gene based luminescence assay; assay type: cell-based; summary of the method: as §1
[3] = target: T1, Progesterone receptor (Homo sapiens); assay: Antagonist activity at PR-b (unknown origin) expressed in Ishikawa cells assessed as inhibition of progesterone-induced PRE activity at >= 25 uM after 24 hrs by luciferase reporter gene based luminescence assay; assay type: cell-based; summary of the method: as §1
Progesterone receptor = target: T2, Progesterone receptor (Homo sapiens, UniProt P06401); assay: Induction of PR-b degradation in human Ishikawa cells up to 50 uM after 24 hrs by Western blot analysis; assay type: cell-based
T2 sequence (P06401 whole entry): T1 sequence (whole entry)
Summary of the method: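 Ishikawa PR-B cells in steroid-free medium treated with 0, 25 or 50 μM for 24 h. RIPA lysates with protease/phosphatase inhibitors, 25 μg protein by SDS-PAGE onto nitrocellulose. Blocked in 5% milk, probed overnight with anti-PR (H-190, 1:500) and β-actin (1:1000), anti-rabbit secondary, chemiluminescent detection.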

[4] = target: T1, Progesterone receptor (Homo sapiens); assay: Antagonist activity at PR-b (unknown origin) expressed in Ishikawa cells assessed as inhibition of basal PRE activity at 50 uM after 24 hrs in absence of progesterone by luciferase reporter gene based luminescence assay; assay type: cell-based
Summary of the method: (§2)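 Ishikawa cells stably expressing CMV-driven PR-B, kept in phenol red-free DMEM/F12 with 5% charcoal-stripped FBS plus G418/hygromycin. Seeded 40,000/well in steroid-free medium. Next day transfected with PRE/Luc plus CMV-β-galactosidase (LT1). Compounds were added without progesterone for 24 h, then lysed and frozen at −80 °C. Luciferase (mean of first six RLU reads) normalized to β-gal, then to DMSO control, n≥3.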

[5] = target: T1, Progesterone receptor (Homo sapiens); assay: Agonist activity at PR-b (unknown origin) expressed in Ishikawa cells assessed as increase in PRE activity at 1 to 50 uM after 24 hrs in absence of progesterone by luciferase reporter gene based luminescence assay; assay type: cell-based; summary of the method: as §2
[6] = target: T1, Progesterone receptor (Homo sapiens); assay: Agonist activity at PR-b (unknown origin) expressed in Ishikawa cells assessed as increase in progesterone-induced PRE activity at 25 uM after 24 hrs by luciferase reporter gene based luminescence assay relative to control; assay type: cell-based; summary of the method: as §1
[7] = target: T1, Progesterone receptor (Homo sapiens); assay: Agonist activity at PR-b (unknown origin) expressed in Ishikawa cells assessed as increase in progesterone-induced PRE activity at 50 uM after 24 hrs by luciferase reporter gene based luminescence assay relative to control; assay type: cell-based; summary of the method: as §1
PEO1 [8] = assay: Antiproliferative activity against human PEO1 cells at 1 to 50 uM after 5 days by SRB assay; assay type: functional, cell-based
Summary of the method: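 PEO1 cells (RPMI, 10% FBS, glutamine, pyruvate) seeded at 1,000/well in steroid-free medium, one plate fixed at 2 h as day 0. Compounds at 1–50 μM, alone without progesterone, for 5 days. Fixed with 20% TCA at 4 °C, stained with 0.4% SRB in 1% acetic acid, dissolved in 10 mM Tris, A505. Day 5 normalized to day 0; n≥3.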

PEO1 [9] = assay: Antiproliferative activity against human PEO1 cells at 25 to 50 uM after 5 days by SRB assay; assay type: functional, cell-based
Summary of the method: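 SRB growth assay in PEO1 cells: 1,000 cells/well in steroid-free medium, day-0 plate TCA-fixed 2 h after seeding. Compound was given together with 100 nM progesterone for five days, then cells TCA-fixed, SRB-stained, dye solubilized in 10 mM Tris, absorbance at 505 nm. Day-5 values normalized to day 0; n≥3.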

[10] = target: T1, Progesterone receptor (Homo sapiens); assay: Agonist activity at PR-b (unknown origin) expressed in Ishikawa cells assessed as increase in PRE activity at 50 uM after 24 hrs by luciferase reporter gene based luminescence assay (reference value: 25.7); assay type: cell-based; summary of the method: as §2
[11] = target: T1, Progesterone receptor (Homo sapiens); assay: Antagonist activity at PR-b (unknown origin) expressed in Ishikawa cells assessed as inhibition of basal PRE activity at 25 to 50 uM after 24 hrs in absence of progesterone by luciferase reporter gene based luminescence assay; assay type: cell-based; summary of the method: as §2
[12] = target: T1, Progesterone receptor (Homo sapiens); assay: Agonist activity at PR-b (unknown origin) expressed in Ishikawa cells assessed as increase in PRE activity at 1 uM after 24 hrs in absence of progesterone by luciferase reporter gene based luminescence assay; assay type: cell-based; summary of the method: as §2
PEO1 [13] = assay: Antiproliferative activity against human PEO1 cells at 0.001 to 10 uM after 5 days by SRB assay; assay type: functional, cell-based
Summary of the method: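 PEO1 cells kept in RPMI with 2 mM glutamine, 2 mM sodium pyruvate and 10% FBS; seeded at 1,000 cells/well in steroid-free medium. A day-0 plate was fixed with 20% TCA 2 h after seeding; the second plate was treated for 5 days, then fixed. SRB stain (0.4% in 1% acetic acid), dissolved in 10 mM Tris, A505; day 5 normalized to day 0; n≥3.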

| SMILES | Activity [1] | inhibition [2] [%] | inhibition [3] | Activity (Progesterone receptor) | inhibition [4] | other results |
| --- | --- | --- | --- | --- | --- | --- |
| COc1ccc(-c2coc3cc(O)ccc3c2=O)cc1 [FORMONONETIN] | 57% | > 90 | Active | Not Active | Active |  |
| O=c1c(-c2ccc(O)cc2)coc2cc3c(c(O)c12)OCO3 |  |  |  | Not Active |  | Activity [5]: inactive; Activity [6]: 138%; Activity [7]: 151%; Activity (PEO1 [8]): inactive; Activity (PEO1 [9]): Active; fold change (FC) [10]: 48.4 |
| COc1cc(O)c2c(=O)c(-c3ccc(O)cc3)coc2c1 [PRUNETIN] |  | > 90 | Active | Not Active |  | inhibition [11]: Active |
| COc1ccc(-c2coc3cc(O)cc(O)c3c2=O)cc1 [BIOCHANIN] | Active | > 90 | Active | Not Active | Active | Activity [12]: 55% |
| CC(=O)[C@H]1CC[C@H]2[C@@H]3CCC4=CC(=O)CC[C@]4(C)[C@H]3CC[C@]12C |  |  |  |  |  | Activity (PEO1 [13]): inactive |
